Reference: ChEMBL document CHEMBL4138104, “Indole carboxylic acid esters of melampomagnolide B are potent anticancer agents against both hematological and solid tumor cells” (Eur J Med Chem, 2017)

What was measured:
Type in all cases: functional
NCI-H460 = assay: Growth inhibition of human NCI-H460 cells incubated for 48 hrs by sulforhodamine B assay; settings: NCI-H460, 48 h
Procedure, shortened: (§1)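 NCI-60 screen. Compounds were dosed at five concentrations spanning 10^-4 to 10^-8 M for 48 h at 37 °C. Cells were TCA-fixed, stained with 0.4% SRB and read at 515 nm against time-zero and vehicle controls. GI50 is the concentration giving a 50% reduction in net protein increase.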

[1] = Cytotoxicity against human M9-ENL1 cells assessed as reduction in cell viability by trypan blue staining-based assay
Procedure, shortened: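 M9-ENL1 AML cells (MLL-ENL-transduced human blood cells) plated at 10^6 cells/mL in alpha-MEM with 5% human plasma, 20% FBS, SCF, IL-3, IL-7 and FLT3. Drug diluted from DMSO stock into PBS, final DMSO ≤0.5%. After 24 h exposure, dead cells assessed by trypan blue and by flow cytometry (Annexin V/PI or Annexin V/7-AAD). Viability normalized to vehicle; EC50 from dose-response curves; triplicate.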

RXF 393 = assay: Growth inhibition of human RXF393 cells incubated for 48 hrs by sulforhodamine B assay; settings: RXF 393, 48 h; procedure, shortened: as §1
SK-MEL-28 = assay: Growth inhibition of human SK-MEL-28 cells incubated for 48 hrs by sulforhodamine B assay; settings: SK-MEL-28, 48 h; procedure, shortened: as §1
OVCAR-5 = assay: Growth inhibition of human OVCAR5 cells incubated for 48 hrs by sulforhodamine B assay; settings: OVCAR-5, 48 h; procedure, shortened: as §1
HCT-15 = assay: Growth inhibition of human HCT15 cells incubated for 48 hrs by sulforhodamine B assay; settings: HCT-15, 48 h; procedure, shortened: as §1
SW-620 = assay: Growth inhibition of human SW620 cells incubated for 48 hrs by sulforhodamine B assay; settings: SW-620, 48 h
Procedure, shortened: (§2)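 NCI-60 screen run at NCI. Cells grown in RPMI medium with 5% FBS and 2 mM L-glutamine, plated at 5,000–40,000 cells/well, and preincubated 24 h at 37 °C. Time-zero plates were TCA-fixed. Compounds came from DMSO stocks and were tested at five concentrations from 10^-4 to 10^-8 M for 48 h. Cells were then TCA-fixed, stained with 0.4% SRB, and OD read at 515 nm. GI50 is the concentration giving a 50% reduction in net protein increase versus control.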

HL-60(TB) = assay: Growth inhibition of human HL-60(TB) cells incubated for 48 hrs by sulforhodamine B assay; settings: HL-60, 48 h
Procedure, shortened: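 Performed at NCI's 60-line screen. Cells grown in RPMI with 5% FBS and 2 mM L-glutamine, plated 5,000–40,000 cells/well and incubated 24 h at 37 °C before compound addition. DMSO stocks were diluted in medium with gentamicin, and five concentrations spanning 10^-4 to 10^-8 M were tested. Exposure was 48 h. Cells were fixed with TCA, stained with SRB, and read at 515 nm. GI50 taken from log dose-response curves as 50% reduction in net protein increase versus control.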

NCI-H226 = assay: Growth inhibition of human NCI-H226 cells incubated for 48 hrs by sulforhodamine B assay; settings: NCI-H226, 48 h; procedure, shortened: as §1
SF-539 = assay: Growth inhibition of human SF539 cells incubated for 48 hrs by sulforhodamine B assay; settings: SF-539, 48 h; procedure, shortened: as §1
OVCAR-8 = assay: Growth inhibition of human OVCAR8 cells incubated for 48 hrs by sulforhodamine B assay; settings: OVCAR-8, 48 h; procedure, shortened: as §1
SNB-19 = assay: Growth inhibition of human SNB19 cells incubated for 48 hrs by sulforhodamine B assay; settings: SNB-19, 48 h; procedure, shortened: as §2
U-251 = assay: Growth inhibition of human U251 cells incubated for 48 hrs by sulforhodamine B assay; settings: U-251, 48 h; procedure, shortened: as §2
CCRF-CEM = assay: Growth inhibition of human CCRF-CEM cells incubated for 48 hrs by sulforhodamine B assay; procedure, shortened: as §1
NCI-H522 = assay: Growth inhibition of human NCI-H522 cells incubated for 48 hrs by sulforhodamine B assay; settings: NCI-H522, 48 h; procedure, shortened: as §1
MCF7 = assay: Growth inhibition of human MCF7 cells incubated for 48 hrs by sulforhodamine B assay; settings: MCF7, 48 h; procedure, shortened: as §1
HCT-116 = assay: Growth inhibition of human HCT116 cells incubated for 48 hrs by sulforhodamine B assay; settings: HCT-116, 48 h; procedure, shortened: as §1
HOP-92 = assay: Growth inhibition of human HOP92 cells incubated for 48 hrs by sulforhodamine B assay; settings: HOP-92, 48 h; procedure, shortened: as §1
MOLT-4 = assay: Growth inhibition of human MOLT4 cells incubated for 48 hrs by sulforhodamine B assay; settings: MOLT-4, 48 h; procedure, shortened: as §1
Malme-3M = assay: Growth inhibition of human MALME-3M cells incubated for 48 hrs by sulforhodamine B assay; procedure, shortened: as §1
KM12 = assay: Growth inhibition of human KM12 cells incubated for 48 hrs by sulforhodamine B assay; settings: KM12, 48 h; procedure, shortened: as §1
UO-31 = assay: Growth inhibition of human UO31 cells incubated for 48 hrs by sulforhodamine B assay; settings: UO-31, 48 h; procedure, shortened: as §2
UACC-62 = assay: Growth inhibition of human UACC62 cells incubated for 48 hrs by sulforhodamine B assay; settings: UACC-62, 48 h; procedure, shortened: as §2
NCI/ADR-RES = assay: Growth inhibition of human NCI/ADR-RES cells incubated for 48 hrs by sulforhodamine B assay; procedure, shortened: as §1
SF-268 = assay: Growth inhibition of human SF268 cells incubated for 48 hrs by sulforhodamine B assay; settings: SF-268, 48 h; procedure, shortened: as §1
A549 = assay: Growth inhibition of human A549/ATCC cells incubated for 48 hrs by sulforhodamine B assay; settings: A549, 48 h; procedure, shortened: as §1
SN12C = assay: Growth inhibition of human SN12C cells incubated for 48 hrs by sulforhodamine B assay; procedure, shortened: as §1
SF-295 = assay: Growth inhibition of human SF295 cells incubated for 48 hrs by sulforhodamine B assay; settings: SF-295, 48 h; procedure, shortened: as §1
A498 = assay: Growth inhibition of human A498 cells incubated for 48 hrs by sulforhodamine B assay; settings: A498, 48 h; procedure, shortened: as §1
HT-29 = assay: Growth inhibition of human HT-29 cells incubated for 48 hrs by sulforhodamine B assay; settings: HT-29, 48 h; procedure, shortened: as §1
SK-OV-3 = assay: Growth inhibition of human SKOV3 cells incubated for 48 hrs by sulforhodamine B assay; settings: SK-OV-3, 48 h; procedure, shortened: as §1
UACC-257 = assay: Growth inhibition of human UACC257 cells incubated for 48 hrs by sulforhodamine B assay; settings: UACC-257, 48 h; procedure, shortened: as §2
LOX IMVI = assay: Growth inhibition of human LOXIMVI cells incubated for 48 hrs by sulforhodamine B assay; procedure, shortened: as §1
RPMI-8226 = assay: Growth inhibition of human RPMI8226 cells incubated for 48 hrs by sulforhodamine B assay; settings: RPMI-8226, 48 h; procedure, shortened: as §1
NCI-H322M = assay: Growth inhibition of human NCI-H322M cells incubated for 48 hrs by sulforhodamine B assay; procedure, shortened: as §1
NCI-H23 = assay: Growth inhibition of human NCI-H23 cells incubated for 48 hrs by sulforhodamine B assay; settings: NCI-H23, 48 h; procedure, shortened: as §1
HCC 2998 = assay: Growth inhibition of human HCC2998 cells incubated for 48 hrs by sulforhodamine B assay; settings: HCC 2998, 48 h; procedure, shortened: as §1

Compound | GI50 (NCI-H460) [nM] | EC50 [1] [nM] | GI50 (RXF 393) [nM] | GI50 (SK-MEL-28) [nM] | GI50 (OVCAR-5) [nM] | GI50 (HCT-15) [nM] | GI50 (SW-620) [nM] | GI50 (HL-60(TB)) [nM] | GI50 (NCI-H226) [nM] | GI50 (SF-539) [nM] | GI50 (OVCAR-8) [nM] | GI50 (SNB-19) [nM] | GI50 (U-251) [nM] | GI50 (CCRF-CEM) [nM] | GI50 (NCI-H522) [nM] | GI50 (MCF7) [nM] | GI50 (HCT-116) [nM] | GI50 (HOP-92) [nM] | GI50 (MOLT-4) [nM] | GI50 (Malme-3M) [nM] | other results
C=C1C(=O)O[C@@H]2[C@H]3O[C@]3(C)CC/C=C(/COC(=O)/C=C/c3c[nH]c4ccccc34)CC[C@@H]12 | 1010 | 700 | 170 | 330 | 310 | 180 | 180 | 250 | 230 | 260 | 190 | 640 | 210 | 70 | 180 | 220 | 180 | 150 | 300 | 280 | GI50 (KM12): 400 nM; GI50 (UO-31): 150 nM; GI50 (UACC-62): 170 nM; GI50 (NCI/ADR-RES): 350 nM; GI50 (SF-268): 220 nM; GI50 (A549): 1270 nM; GI50 (SN12C): 190 nM; GI50 (SF-295): 1620 nM; GI50 (A498): 270 nM; GI50 (HT-29): 190 nM; GI50 (SK-OV-3): 1880 nM; GI50 (UACC-257): 350 nM; GI50 (LOX IMVI): 50 nM; GI50 (RPMI-8226): 30 nM; GI50 (NCI-H322M): 1730 nM; GI50 (NCI-H23): 1250 nM; GI50 (HCC 2998): 270 nM
C=C1C(=O)O[C@@H]2[C@H]3O[C@]3(C)CC/C=C(/COC(=O)CCCc3c[nH]c4ccccc34)CC[C@@H]12 | 4540 | 2000 | 1460 | 1700 | 1890 | 1610 | 1840 | 1630 | 2040 | 1630 | 3380 | 2590 | 1950 | 750 | 1570 | 1420 | 960 | 1680 | 1530 | 1790 | GI50 (KM12): 1890 nM; GI50 (UO-31): 1410 nM; GI50 (UACC-62): 1840 nM; GI50 (NCI/ADR-RES): 2900 nM; GI50 (SF-268): 1690 nM; GI50 (A549): 5470 nM; GI50 (SN12C): 1900 nM; GI50 (SF-295): 5690 nM; GI50 (A498): 11900 nM; GI50 (HT-29): 1710 nM; GI50 (SK-OV-3): 17300 nM; GI50 (UACC-257): 2030 nM; GI50 (LOX IMVI): 1550 nM; GI50 (RPMI-8226): 2310 nM; GI50 (NCI-H322M): 13800 nM; GI50 (NCI-H23): 1720 nM; GI50 (HCC 2998): 1790 nM
C=C1C(=O)O[C@@H]2[C@H]3O[C@]3(C)CC/C=C(/COC(=O)c3cc4ccccc4o3)CC[C@@H]12 | 2000 | 2900 | 1430 | 1750 | 1880 | 1070 | 660 | 1220 | 1740 | 1450 | 2430 | 3160 | 1630 | 330 | 680 | 390 | 320 | 1440 | 1770 | 1660 | GI50 (KM12): 2020 nM; GI50 (UO-31): 1460 nM; GI50 (UACC-62): 1680 nM; GI50 (NCI/ADR-RES): 2590 nM; GI50 (SF-268): 1560 nM; GI50 (A549): 2910 nM; GI50 (SN12C): 1780 nM; GI50 (SF-295): 5900 nM; GI50 (A498): 12900 nM; GI50 (HT-29): 820 nM; GI50 (SK-OV-3): 16700 nM; GI50 (UACC-257): 1520 nM; GI50 (LOX IMVI): 1420 nM; GI50 (RPMI-8226): 710 nM; GI50 (NCI-H322M): 5520 nM; GI50 (NCI-H23): 1980 nM; GI50 (HCC 2998): 2470 nM
